Results on twelve compounds are retold here after ChEMBL document CHEMBL4138250, “Regioselective IBX-Mediated Synthesis of Coumarin Derivatives with Antioxidant and Anti-influenza Activities” (J Nat Prod, 2017).

A short description of series [1]: Antioxidant activity assessed as DPPH radical scavenging activity incubated for 30 mins under dark condition. The format is functional. In outline: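 Compounds serially diluted in EtOH (0.01−100 mg/mL) and added to freshly prepared DPPH (6 × 10−5 M in EtOH). Mixture shaken, kept 30 min in the dark, then absorbance read at 517 nm against a solvent blank. % scavenging is relative to a DPPH-only control, corrected for sample colour without DPPH. IC50 is the concentration giving 50% inhibition; triplicate runs.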
A general note: DPPH is a stable violet radical that fades when it is reduced.

Series [2] deals with A549. The series is described as follows: Cytotoxicity against human A549 cells assessed as reduction in cell viability up to 120 ug/ml after 24 hrs by microscopic analysis. The note with it: a549, 24 h. In kind it is cell-based. In outline: (§1)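 A549 cells seeded at 2 × 10^5/mL; after 24 h, exposed to compounds at 10−120 μg/mL for a further 24 h. Viability assessed by microscopic examination, Trypan blue (0.02%) exclusion and MTT reduction. Cytotoxicity expressed as % reduction in viable cells relative to cultures treated with DMSO alone.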

Series [3] deals with A549. Briefly: Cytotoxicity against human A549 cells assessed as reduction in cell viability up to 120 ug/ml after 24 hrs by tryphan blue exclusion assay. The format is cell-based. The note with it: a549, 24 h. In outline:
as §1

In series [4] the test system is A549. The series is described as follows: Cytotoxicity against human A549 cells assessed as reduction in cell viability up to 120 ug/ml after 24 hrs by MTT assay. The format is cell-based. To be noted: a549, 24 h. An outline of the steps:
as §1
(Tetrazolium dyes change colour on reduction, which living cells bring about.)

For series [5], the system named is Influenza A virus. Briefly: Antiviral activity against Influenza A virus (A/Puerto Rico/8/34(H1N1)) infected in A549 cells assessed as reduction in viral titer after 24 to 48 hrs by hemagglutination test. In kind it is functional, organism-based. The note with it: A/Puerto Rico/8/1934(H1N1). In outline: (§2)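 Confluent A549 monolayers (DMEM, 10% FBS) infected with PR8 at MOI 0.0001 for 1 h at 37 °C, PBS-washed, then kept in 2% FBS medium. Compounds in DMSO were diluted in DMEM to final 30, 40, 60, 80 or 120 μg/mL, added after adsorption and kept to the end. DMSO was at most 0.2%, with matching DMSO-treated controls and mock infection. Supernatant HAU read at 24 and 48 h with human type 0 Rh+ erythrocytes.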

For series [6], the system named is Influenza A virus. Briefly: Antiviral activity against Influenza A virus (A/Puerto Rico/8/34(H1N1)) infected in A549 cells assessed as reduction in viral titer at 120 ug/ml after 24 to 48 hrs by hemagglutination test relative to control. More on the design: scale not given: the % may be the effect or the level left. The format is functional, A/Puerto Rico/8/1934(H1N1). An outline of the steps:
as §2

≈ marks a conversion by molar mass, not a printed value. Where only a bound is given, the exact number is not on record here.

Take `O=c1ccc2cc(O)ccc2o1` [6-HYDROXYCOUMARIN]: the figures for the IC50 (in series [1]; with Influenza A virus [5]) were > 200000 µg/mL and 110 µg/mL (≈ 0.678 mM), respectively. Moreover, the Activity entry in the series on A549 [2] was “Non-Toxic”; in the series on A549 [3], “Non-Toxic”; in the series on A549 [4], “Non-Toxic”; in the series with Influenza A virus [5], “Dose-dependent effect”; in the series on Influenza A virus [6], 50%.
Consider `O=c1ccc2ccc(O)c(O)c2o1` [DAPHNETIN], for which the IC50 in series [1] was found to be 27200 µg/mL (≈ 153 mM); in the series with Influenza A virus [5], 146 µg/mL (≈ 0.818 mM).
With `COc1cc2ccc(=O)oc2c(O)c1O` [FRAXETIN], the IC50 in series [1] came to 39200 µg/mL (≈ 188 mM).
In the case of `O=c1ccc2c(O)c(O)c(O)cc2o1`, the 50% inhibitory concentration (IC50) in series [1] stood at 2500 µg/mL (≈ 12.9 mM); in the series with Influenza A virus [5], 47.9 µg/mL (≈ 0.247 mM). Also, the Activity entry in the series with A549 [2] was “Non-Toxic”; in the series on A549 [3], “Non-Toxic”; with A549 [4], “Non-Toxic”; in the series on Influenza A virus [5], “Dose-dependent effect”.
Take `Nc1ccc2c(C(F)(F)F)cc(=O)oc2c1`: the Activity entry in the series with A549 [2] was “Non-Toxic”; in the series on A549 [3], “Non-Toxic”; with A549 [4], “Non-Toxic”; with Influenza A virus [5], “Dose-dependent effect”. For the same compound, the 50% inhibitory concentration (IC50) with Influenza A virus [5] amounted to 51 µg/mL (≈ 0.223 mM).
For `O=c1cc(O)c2ccc(O)c(O)c2o1`, in series [1], the IC50 was 24100 µg/mL (≈ 124 mM).
For `O=c1ccc2cc(O)c(O)cc2o1` [ESCULETIN], the IC50 in series [1] was found to be 37700 µg/mL (≈ 212 mM).
Consider `O=c1ccc2c(O)c(O)ccc2o1`, for which the Activity result in the series with A549 [2] was “Non-Toxic”; in the series with A549 [3], “Non-Toxic”; in the series with A549 [4], “Non-Toxic”; in the series on Influenza A virus [5], “Dose-dependent effect”; in the series with Influenza A virus [6] it was 50%. Further, the half-inhibitory concentration (IC50) in the series on Influenza A virus [5] is 106 µg/mL (≈ 0.598 mM).
`O=c1ccc2cc(O)c(O)c(O)c2o1`: the IC50 was 8700 µg/mL (≈ 44.8 mM) in series [1] and 69.9 µg/mL (≈ 0.36 mM) with Influenza A virus [5]. The Activity entry with A549 [2] is “Non-Toxic”; in the series on A549 [3], “Non-Toxic”; with A549 [4], “Non-Toxic”; in the series with Influenza A virus [5] it was “Dose-dependent effect”.
For the compound `O=c1ccc2ccc(O)cc2o1` [UMBELLIFERONE], the IC50 in series [1] is > 200000 µg/mL; with Influenza A virus [5], 110 µg/mL (≈ 0.678 mM). The Activity result in the series on A549 [2] was “Non-Toxic”; with A549 [3] it was “Non-Toxic”; in the series on A549 [4], “Non-Toxic”; in the series on Influenza A virus [5], “Dose-dependent effect”; with Influenza A virus [6] it was 50%.
Take `Cc1cc(=O)oc2c(O)c(O)ccc12` [4-METHYLDAPHNETIN]: the IC50 in series [1] was found to be 22000 µg/mL (≈ 114 mM); with Influenza A virus [5], 91.5 µg/mL (≈ 0.476 mM). The Activity entry in the series with A549 [2] was “Non-Toxic”; with A549 [3] it was “Non-Toxic”; in the series with A549 [4] it was “Non-Toxic”; in the series with Influenza A virus [5], “Dose-dependent effect”.
As for `Nc1ccc2c(C(F)(F)F)cc(=O)oc2c1O`, the values for the IC50 (in series [1]; in the series on Influenza A virus [5]) were 9300 µg/mL (≈ 37.9 mM) and 47.8 µg/mL (≈ 0.195 mM), respectively. Also, the Activity result was “Non-Toxic” in the series with A549 [2], “Non-Toxic” with A549 [3], “Non-Toxic” in the series with A549 [4] and “Dose-dependent effect” in the series on Influenza A virus [5].

One may read the IC50 as the midpoint of a concentration-inhibition curve.
